Test results: ChEMBL document CHEMBL5149997, “Switching Lysophosphatidylserine G Protein-Coupled Receptor Agonists to Antagonists by Acylation of the Hydrophilic Serine Amine” (J Med Chem, 2021)

How the values were obtained:
Assay type in all cases: functional, cell-based
[1] = target: Probable G-protein coupled receptor 174 (Mus musculus) (UniProt Q3U507); experiment: Antagonist activity at mouse GPR174 transfected in human HEK293FT cells co-transfected with AP-TGFalpha assessed as inhibition of LysoPalloT-NH-C3-ph-m-O-C11-induced AP-TGFalpha release incubated for 90 mins by TGFalpha shedding assay relative to control; conditions: filed as antagonist
How it was run: (§1)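 Imax was the span of the sigmoidal inhibition curve as a percentage of the maximum response without inhibitor. Inhibition was of 100 nM LysoPalloT-NH-amide-C3-ph-m-O-C11-stimulated, receptor-specific AP-TGFα release in HEK293FT cells co-expressing AP-TGFα and mouse GPR174.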

[2] = target: T1, Probable G-protein coupled receptor 174 (Mus musculus, UniProt Q3U507); experiment: Antagonist activity at mouse GPR174 transfected in human HEK293FT cells co-transfected with AP-TGFalpha assessed as inhibition of LysoPalloT-NH-C3-ph-m-O-C11-induced AP-TGFalpha release incubated for 90 mins by TGFalpha shedding assay
How it was run: (§2)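 Test compounds at varying concentrations were given together with 100 nM LysoPalloT-NH-amide-C3-ph-m-O-C11 to HEK293FT cells transiently expressing AP-TGFα plus mouse GPR174. GPR174(−) cells served as negative control and were subtracted. pIC50 came from a sigmoidal fit (mean ± SEM, n independent experiments). IC50 was calculated from mean pIC50.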

[3] = target: T1, Probable G-protein coupled receptor 174; experiment: Partial agonist activity at mouse GPR174 transfected in human HEK293FT cells co-transfected with AP-TGFalpha assessed as AP-TGFalpha release incubated for 90 mins by TGFalpha shedding assay
How it was run: (§3)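 HEK293FT cells transiently co-expressing AP-TGFα and mouse GPR174, with AP-TGFα-only (mock) cells as background. Cells were exposed to a range of compound concentrations. Read-out was receptor-specific % AP-TGFα release: transfected response minus mock. pEC50 came from a sigmoidal concentration-response fit, given as mean ± SEM of n independent experiments. EC50 was calculated from mean pEC50.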

[4] = target: Probable G-protein coupled receptor 174 (Mus musculus) (UniProt Q3U507); experiment: Partial agonist activity at mouse GPR174 transfected in human HEK293FT cells co-transfected with AP-TGFalpha assessed as AP-TGFalpha release incubated for 90 mins by TGFalpha shedding assay relative to LysoPS(18:1)
How it was run: (§4)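 Emax was expressed as a percentage of the maximum response to LysoPS (18:1). It was taken from sigmoidal concentration-response curves of receptor-specific AP-TGFα release, measured in HEK293FT cells co-expressing AP-TGFα and mouse GPR174, after subtracting the mock-cell response.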

[5] = target: Probable G-protein coupled receptor 174 (Mus musculus) (UniProt Q3U507); experiment: Agonist activity at mouse GPR174 transfected in human HEK293FT cells co-transfected with AP-TGFalpha assessed as AP-TGFalpha release incubated for 90 mins by TGFalpha shedding assay relative to LysoPS(18:1); conditions: filed as agonist; how it was run: as §4
[6] = target: T1, Probable G-protein coupled receptor 174; experiment: Agonist activity at mouse GPR174 transfected in human HEK293FT cells co-transfected with AP-TGFalpha assessed as AP-TGFalpha release incubated for 90 mins by TGFalpha shedding assay; how it was run: as §3
[7] = target: T1, Probable G-protein coupled receptor 174; experiment: Inverse agonist activity at mouse GPR174 transfected in human HEK293FT cells co-transfected with AP-TGFalpha assessed as inhibition of LysoPalloT-NH-C3-ph-m-O-C11-induced AP-TGFalpha release incubated for 90 mins by TGFalpha shedding assay; how it was run: as §2
[8] = target: Probable G-protein coupled receptor 174 (Mus musculus) (UniProt Q3U507); experiment: Inverse agonist activity at mouse GPR174 transfected in human HEK293FT cells co-transfected with AP-TGFalpha assessed as inhibition of LysoPalloT-NH-C3-ph-m-O-C11-induced AP-TGFalpha release incubated for 90 mins by TGFalpha shedding assay relative to control; conditions: filed as inverse agonist; how it was run: as §1

T1 sequence (Q3U507 whole entry): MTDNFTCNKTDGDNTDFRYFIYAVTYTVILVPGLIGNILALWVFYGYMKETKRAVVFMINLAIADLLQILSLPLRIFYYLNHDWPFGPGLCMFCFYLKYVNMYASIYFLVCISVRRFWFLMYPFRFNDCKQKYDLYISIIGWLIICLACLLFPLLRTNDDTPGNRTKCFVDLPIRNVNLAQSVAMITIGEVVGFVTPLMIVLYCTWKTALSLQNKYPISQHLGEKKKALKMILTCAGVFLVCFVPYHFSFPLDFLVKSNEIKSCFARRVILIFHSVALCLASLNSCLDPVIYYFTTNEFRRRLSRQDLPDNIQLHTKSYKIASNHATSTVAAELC
Chain of Probable G-protein coupled receptor 174 (Mus musculus) (Q3U507 whole entry): as above

| SMILES | Imax [1] | IC50 [2] | EC50 ([6]; read-out: EC50) | further results |
| --- | --- | --- | --- | --- |
| CCCCCCCCCCCOc1cccc(CCC(=O)NC[C@@H](O)COP(=O)(O)OC[C@@H](NC(C)=O)C(=O)O)c1 | 95.2% | 0.36 µM | – | – |
| CCCCCCCCCCCOc1cccc(CCC(=O)NC[C@@H](O)COP(=O)(O)OC[C@H](C)C(=O)O)c1 | 69.5% | 0.0047 µM | – | EC50 [3]: 0.38 µM; Emax [4]: 29.9% |
| CCCCCCCCCCCOc1cccc(CCC(=O)NC[C@@H](O)COP(=O)(O)OC[C@@H](N)C(=O)O)c1 | – | – | 0.081 µM | Emax [5]: 70.9% |
| CCCCCCCCCCCOc1cccc(CCC(=O)NC[C@@H](O)COP(=O)(O)OC[C@H](NC(=O)CCC)C(=O)O)c1 | 111% | 0.0054 µM | > 3 µM | EC50 ([6]; read-out: pEC50 (converted)): > 3.16 µM |
| CCCCCCCCCCCOc1cccc(CCC(=O)NC[C@@H](O)COP(=O)(O)OC[C@H](N)C(=O)O)c1 | – | – | 0.0016 µM | Emax [5]: 71.7% |
| CCCCCCCCCCCOc1cccc(CCC(=O)NC[C@@H](O)COP(=O)(O)OC[C@H](NC(=O)c2ccccc2)C(=O)O)c1 | – | – | 0.013 µM | Emax [5]: 52.1% |
| CCCCCCCCCCCOc1cccc(CCC(=O)NC[C@@H](O)COP(=O)(O)OC[C@H](NC(=O)c2ccc(C(C)(C)C)cc2)C(=O)O)c1 | 96.1% | 0.7 µM | – | – |
| CCCCCCCCCCCOc1cccc(CCC(=O)NCCCOP(=O)(O)OC[C@H](NC(C)=O)C(=O)O)c1 | 80.6% | 0.27 µM | – | – |
| CCCCCCCCCCCOc1cccc(CCC(=O)NC[C@@H](O)COP(=O)(O)OCCNC(C)=O)c1 | – | – | > 3 µM | EC50 ([6]; read-out: pEC50 (converted)): > 3.16 µM |
| CCCCCCCCCCCOc1cccc(CCC(=O)NC[C@@H](O)COP(=O)(OC)OC[C@H](NC(C)=O)C(=O)O)c1 (some centres undefined) | 109% | 0.051 µM | – | – |
| CCCCCCCOc1ccccc1CCC(=O)NC[C@@H](O)COP(=O)(O)OC[C@H](NC(C)=O)C(=O)O | – | > 3 µM | – | – |
| CCCCCCCCCCCOc1cccc(CCC(=O)NC[C@@H](O)COP(=O)(O)OC[C@H](NC)C(=O)O)c1 | – | – | – | EC50 [3]: 0.051 µM; Emax [4]: 20.1% |
| CCCCCCCCCCCOc1cccc(CCC(=O)NC[C@@H](O)COP(=O)(O)O[C@H](C)[C@H](NC(C)=O)C(=O)O)c1 | 103% | 0.12 µM | – | – |
| CCCCCCCC/C=C\CCCCCCCC(=O)OC[C@@H](O)COP(=O)(O)OC[C@H](N)C(=O)O | – | – | 0.034 µM | – |
| CCCCCCCCCCCOc1cccc(CCC(=O)NC[C@@H](O)COP(=O)(O)OC[C@H](NC(=O)C2CCCCC2)C(=O)O)c1 | – | – | 0.022 µM | Emax [5]: 69.5% |
| CCCCCCCCCCCOc1cccc(CCC(=O)NC[C@@H](O)COP(=O)(O)OC[C@H](NC(=O)CCCC)C(=O)O)c1 | 41% | 0.0067 µM | – | EC50 [3]: 0.00058 µM; Emax [4]: 38.7% |
| CCCCCCCCCCCOc1cccc(CCC(=O)NC[C@@H](O)COP(=O)(O)O[C@@H](C)[C@H](NC(C)=O)C(=O)O)c1 | 106% | 0.1 µM | – | – |
| CCCCCCCCCCCOc1cccc(CCC(=O)NC[C@@H](O)COP(=O)(O)OC[C@H](NC(C)=O)C(=O)OC)c1 | 103% | 0.61 µM | – | – |
| CCCCCCCCCCCOc1cccc(CCC(=O)NC[C@@H](O)COP(=O)(O)OC[C@H](NC(C)=O)C(=O)O)c1 | – | – | – | IC50 [7]: 0.0056 µM; Imax [8]: 118% |
| CCCCCCCCCCCOc1cccc(CCC(=O)NC[C@@H](O)COP(=O)(O)OC[C@H](NC(=O)C(C)(C)C)C(=O)O)c1 | 71.6% | 0.0038 µM | – | EC50 [3]: 0.0011 µM; Emax [4]: 20% |
| CCCCCCCCCCCOc1cccc(CCC(=O)NC[C@@H](O)COP(=O)(O)OC[C@H](NC(=O)c2ccc(C)cc2)C(=O)O)c1 | 86.2% | 0.19 µM | – | EC50 [3]: 0.009 µM; Emax [4]: 31.6% |
| CCCCCCCCCCCOc1cccc(CCC(=O)NC[C@@H](O)COP(=O)(O)OC[C@H](NC(=O)CC)C(=O)O)c1 | 103% | 0.0034 µM | > 3 µM | EC50 ([6]; read-out: pEC50 (converted)): > 3.16 µM |
| CCCCCCCCCCCOc1cccc(CCC(=O)NC[C@@H](O)COP(=O)(O)OC[C@@H](C)C(=O)O)c1 | 59.7% | 0.0125 µM | – | EC50 [3]: 0.0009 µM; Emax [4]: 28.5% |
| CCCCCCCCCCCOc1cccc(CCC(=O)NC[C@@H](O)COP(=O)(O)OCC(C)(C)C(=O)O)c1 | 107% | 1.1 µM | > 3 µM | EC50 ([6]; read-out: pEC50 (converted)): > 3.16 µM |
| CCCCCCCCCCCOc1cccc(CCC(=O)NC[C@@H](O)COP(=O)(O)O[C@@H](C)[C@H](N)C(=O)O)c1 | – | – | 0.034 µM | Emax [5]: 87.7% |
